Laboratory results: ChEMBL document CHEMBL3397000, “Rapid synthesis of 4-arylchromenes from ortho-substituted alkynols: A versatile access to restricted isocombretastatin A-4 analogues as antitumor agents” (Eur J Med Chem, 2015)

Experiments:
[1] = Cytotoxicity against human HCT116 cells after 72 hrs by CellTitre-Blue assay; type: functional; conditions: HCT-116, 72 h
[2] = Cytotoxicity against human H1299 cells after 72 hrs by CellTitre-Blue assay; type: functional; conditions: NCI-H1299, 72 h
Outline: (§1)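 ATCC lines grown in DMEM (4.5 g/L glucose) with 10% FCS and 1% glutamine at 37 °C, 5% CO₂. Seeded at 5×10³ cells/well and cultured 24 h. Compound added from DMSO (final <0.1%) for 72 h. Resazurin (CellTiter-Blue) added for 2 h, then fluorescence read at ex 560/em 590 nm. IC50 is the 50% fluorescence drop versus untreated cells, in triplicate.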

[3] = tested on: MDA-MB-231; test: Cytotoxicity against human MDA-MB-231 cells after 72 hrs by CellTitre-Blue assay; type: functional; conditions: MDA-MB-231, 72 h; outline: as §1
[4] = Inhibition of sheep brain tubulin polymerization by DAPI staining-based fluorescence assay; design: species or system Ovis aries
Outline: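 Tubulin was purified by two assembly–disassembly cycles and held at ~2–3 mg/mL in MES assembly buffer with MgCl₂, EGTA and GTP, pH 6.6. Assembly was followed continuously at 37 °C by DAPI fluorescence. IC50 is the concentration halving the maximum assembly rate versus the no-compound rate; mean of three experiments. Reference agents were run the same day.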

[5] = tested on: K562; test: Cytotoxicity against human K562 cells after 72 hrs by CellTitre-Blue assay; type: functional; conditions: K562, 72 h
Outline: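 Cells were kept in RPMI 1640 with 10% FCS and 1% glutamine, humidified, 37 °C, 5% CO₂. Plated at 5×10³ cells/well, grown 24 h, then exposed 72 h to compound delivered in DMSO (below 0.1% final). Viability was read by resazurin reduction over 2 h (fluorescence ex 560, em 590 nm). IC50 is the 50% signal loss relative to untreated wells; triplicate runs.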

[6] = Cytotoxicity against human HCT116 cells at 10 uM after 72 hrs by CellTitre-Blue assay; type: functional; conditions: HCT-116, 72 h
[7] = organism: Ovis aries; test: Inhibition of sheep brain tubulin polymerization at 10 uM by DAPI staining-based fluorescence assay

| SMILES | GI50 [1] [nM] | GI50 [2] [nM] | GI50 [3] [nM] | IC50 [4] [nM] | GI50 [5] [nM] | inhibition at 10 µM [6] [%] | inhibition [7] [%] |
| --- | --- | --- | --- | --- | --- | --- | --- |
| COc1ccc2c(c1N)OCCC2c1cc(OC)c(OC)c(OC)c1 (stereo not drawn) | 50 | 60 | 65 | 4100 | 70 |  |  |
| COc1ccc2c(c1O)OCC=C2c1cc(OC)c(OC)c(OC)c1 | 10 | 15 | 25 | 3700 | 32 |  |  |
| COc1ccc2c(c1N)OCC=C2c1cc(OC)c(OC)c(OC)c1 | 50 | 60 | 65 | 5000 | 60 |  |  |
| C=C(c1ccc(OC)c(O)c1)c1cc(OC)c(OC)c(OC)c1 | 2.2 | 5 | 4.1 | 2200 | 5.2 |  |  |
| COc1cc(C2=CCOc3cc(F)ccc32)cc(OC)c1OC |  |  |  |  |  | < 10 | < 10 |
| COc1ccc2c(c1O)OCCC2c1cc(OC)c(OC)c(OC)c1 (stereo not drawn) | 75 | 80 | 60 | 6200 | 75 |  |  |
| COc1ccc(/C=C\c2cc(OC)c(OC)c(OC)c2)cc1O [COMBRETASTATIN A4] | 2.1 | 5.1 | 3.2 | 1400 | 4.3 |  |  |
| COc1cc(C2=CCOc3ccc(-c4ccccc4)cc32)cc(OC)c1OC | 400 |  |  |  |  |  | < 10 |
| COc1cc(C2=CCOc3cc(CO)ccc32)cc(OC)c1OC |  |  |  |  |  | < 10 | < 10 |
| COc1ccc2c(c1Br)OCC=C2c1cc(OC)c(OC)c(OC)c1 | 300 |  |  |  |  |  | < 10 |
